# Screens deposited in PubChem by several laboratories.
# An excerpt weighted towards active compounds, which were near 1.4% of everything screened.
# TNAP act hi DEA: increases human TNAP activity under high phosphate acceptor concentration; P05186; purified TNAP, CDP-star luminescence, 1 M DEA, 30 min; active compounds read high; 0 = EDTA background, 1 = DMSO-only activity; activation factor at 20 µM; 200,000 tested, under 10 active;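 active means activation factor at least 2 at 20 µM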
#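 Dosing: 20 µM single point. System: human TNAP. Amount: TNAP 1/800 final. Incubation: 30 min, room temperature. Read-out: TNAP activation factor scaled between EDTA and DMSO control wells. Signal: luminescence from CDP-star hydrolysis. Medium: 1 M DEA, pH 9.8, Mg2+, Zn2+. Control set: EDTA negative control, DMSO positive control.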
# CHT block: inhibits the human high affinity choline transporter | CHT-expressing cells, membrane potential dye, choline response; active compounds read low | B-score at 10 µM | 0.86% of 310,000 active | AID 488975;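 active means B-score over 3 SD under the library average, and starting fluorescence ratio not unusually high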;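 further: choline stimulus applied at its EC90 after an EC20 pre-addition; B-score computed on integrated fluorescence ratio after choline addition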
# TNAP inh hi DEA: TNAP (human) inhibition, high acceptor. P05186. purified TNAP, CDP-star luminescence, 1 M DEA. inhibition, % at 20 µM. 0.03% of 200,000 active;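 active means over 50% inhibition of tissue-nonspecific alkaline phosphatase at 20 µM in the single-dose screen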;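 further: plate controls were DMSO wells for no effect and EDTA-quenched wells as full inhibition for full effect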
# TNAP inh no acc: blocks human TNAP activity with no phosphate acceptor present; purified TNAP, CDP-star luminescence, 30 min; inhibition, % at 20 µM; 0.26% of 200,000 active; AID 1012;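 active means tissue-nonspecific alkaline phosphatase inhibition above about 50% at 20 µM in the single-dose screen, limit read from the data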;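 further: 0% = DMSO negative control and 100% = EDTA positive control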
# CHT allo act: allosterically activates the human high affinity choline transporter | Q9GZV3 | CHT-expressing cells, membrane potential dye, choline EC20; active compounds read high; LV-AA mutant CHT in HEK293 cells | B-score at 10 µM | 0.49% of 310,000 active;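 active means initial fluorescence not abnormally high and integrated response B-score, plate-corrected, over 3 SD above library mean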
# ABCB6 inh MLPCN: blocks the human ABCB6 transporter; 0.19% of 360,000 active; AID 602162; fluorescence ratio to DMSO, % at 10 µM; Q9NP58; K562-ABCB6 porphyrin accumulation, flow cytometry, 1 h; active compounds read low;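 active means fluorescence ratio to DMSO below 75%, the collection mean minus 3 SD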;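 further: signal is porphyrin accumulated inside mitochondria; 100% equals median channel fluorescence of DMSO control wells; lower ratio means ABCB6 inhibition with less porphyrin fluorescence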
# Target sequence (Q9NP58 whole entry, looked up): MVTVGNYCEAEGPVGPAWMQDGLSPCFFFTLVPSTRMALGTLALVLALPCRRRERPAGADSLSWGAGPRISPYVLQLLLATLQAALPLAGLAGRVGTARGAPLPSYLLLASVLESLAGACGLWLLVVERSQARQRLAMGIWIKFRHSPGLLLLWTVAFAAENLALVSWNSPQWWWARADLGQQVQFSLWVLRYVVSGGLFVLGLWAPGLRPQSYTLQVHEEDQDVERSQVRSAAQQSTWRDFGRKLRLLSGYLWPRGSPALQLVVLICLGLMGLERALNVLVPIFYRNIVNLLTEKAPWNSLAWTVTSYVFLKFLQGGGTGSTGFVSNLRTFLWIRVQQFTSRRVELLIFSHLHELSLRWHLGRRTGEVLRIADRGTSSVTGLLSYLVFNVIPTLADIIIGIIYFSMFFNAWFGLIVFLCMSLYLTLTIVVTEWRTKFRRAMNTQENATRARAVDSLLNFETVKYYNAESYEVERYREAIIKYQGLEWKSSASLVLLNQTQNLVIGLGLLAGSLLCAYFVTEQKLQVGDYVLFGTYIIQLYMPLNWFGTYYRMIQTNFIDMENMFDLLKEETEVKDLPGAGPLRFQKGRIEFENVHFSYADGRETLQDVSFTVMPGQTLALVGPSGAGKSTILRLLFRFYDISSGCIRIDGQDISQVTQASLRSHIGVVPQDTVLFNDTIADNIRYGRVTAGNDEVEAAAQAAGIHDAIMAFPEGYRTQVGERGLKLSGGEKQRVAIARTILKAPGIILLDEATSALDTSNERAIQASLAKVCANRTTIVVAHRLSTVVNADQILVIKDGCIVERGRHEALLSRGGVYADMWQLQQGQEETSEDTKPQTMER
# * hit, by the source's call; i = inactive; . = no result shown; ! = not confirmed by another sample.
SMILES,TNAP act hi DEA,CHT block,TNAP inh hi DEA,TNAP inh no acc,CHT allo act,ABCB6 inh MLPCN
O=C1CC(NCCC2=CCCCC2)C(=O)N1c1cccc(Cl)c1Cl (configuration not stated),1,i,-2,-2,i,.
COc1ccc(OC)c(C2=Nn3c(nnc3C3CCCCC3)SC2)c1,1,i,0,-6,i,95
NC(=O)c1cccc(C(N)=O)n1,1,i,0,-8,i,99
CC1(c2cccc(Br)c2)NC(=O)N(CC(=O)N2CCc3ccccc32)C1=O (configuration not stated),.,.,.,.,.,93
COCCNC(=S)Nc1cccc2cnccc12,1.1,i,-5,-15,i,99
Nc1c2c(nc3ccccc13)CCCC2,1,i,-3,-11,7.6*!,99
O=C(/C=C/c1ccc(O)c(O)c1)c1ccc(S(=O)(=O)N2CCCCCC2)cc1,0.6,i,43,57*,i,100
Cc1ccccc1N=C1c2cc([N+](=O)[O-])ccc2-c2ncccc21,1,i,2,8,9.7*,89
CCSc1nnc(NC(=O)C(CC)(C(F)(F)F)C(F)(F)F)s1,1.1,-5.2*,-5,-20,i,103
CCOc1cc(/C=C2/C(=N)N3C(=NC2=O)SN=C3S(C)(=O)=O)ccc1OS(=O)(=O)c1ccccc1,.,-5.6*,.,.,i,94
O=C(Cc1ccc(Cl)cc1)Nc1ccc(S(=O)(=O)Nc2cnc3ccccc3n2)cc1,1,i,-3,-7,i,102
C=CCc1cccc2cc(C(=O)Nc3cccc(C(=O)O)c3)c(=O)oc12,.,-6.5*,.,.,i,.
Cc1ccc(-c2cc(C(=O)N/N=C/c3c(C)nn(-c4ccccc4)c3C)[nH]n2)cc1,1,.,5,83*,.,89
Cc1ccc2c(c1)C1C=CCC1C(C(=O)O)N2 (configuration not stated),0.9,i,13,10,i,.
CCCC[C@H]1COCCS(=O)(=O)N1Cc1ccccc1F,.,i,.,.,i,91
COc1ccc(-c2cc(C(F)(F)F)n3ncc(C(=O)NCC4CCCO4)c3n2)cc1OC (configuration not stated),1,i,0,2,i,64*
COc1cc(OC)c2c(-c3ccccc3)cc(=O)oc2c1C(CCN1CCOCC1)c1ccc(N(C)C)cc1 (configuration not stated),.,.,.,.,.,101
O=C1CC(N(C(=O)c2ccco2)c2cccc(Cl)c2)C(=O)N1c1cccc(Cl)c1 (configuration not stated),1.1,i,-6,-16,i,101
O=C(CSc1nccc(=O)[nH]1)N1CCN(c2ccccc2)CC1,1,i,-3,-13,i,102
CCOC(=O)/C(C#N)=C1\SS/C(=C(/C#N)C(=O)OCC)S1,.,-5.5*,.,.,i,.
CCN(CCN(C)C)C(=O)c1ccc2c(c1NCCO)C(=O)c1ccccc1C2=O,0.8,i,24,18,i,104
O=C(Nc1ccc(Cl)cc1)Nc1ccon1,.,i,.,.,i,91
CCc1n[nH]c2c1C(=O)CC(C)(C)C2,1,i,2,51*,i,97
O=P(c1ccccc1)(c1ccccc1)c1nc(-c2ccc(Cl)cc2)oc1N1CCOCC1,1,i,1,3,i,89
c1cncc(-c2nc(NCCCn3ccnc3)c3ccccc3n2)c1,1.1,i,-7,0,i,98
SMILES,TNAP act hi DEA,CHT block,TNAP inh hi DEA,TNAP inh no acc,CHT allo act,ABCB6 inh MLPCN
NC(=O)CSc1nnc(SCc2ccc(F)cc2)s1,1,i,-2,-9,i,104
O=C(COC(=O)c1ccccc1NC(=O)c1ccccc1)c1ccc([N+](=O)[O-])cc1,1,i,-4,-12,6.4*,110
NC(=O)c1oc2ccccc2c1NC(=O)C1COc2ccccc2O1 (configuration not stated),1.1,i,-8,-8,i,93
COc1ccc2nc(C)cc(SCC(=O)N/N=C/c3ccc(O)c(O)c3)c2c1,0.8,i,20,76*,i,99
CCc1c(C)nc2nc(SCc3ccccc3Cl)[nH]n2c1=O,.,i,.,.,i,61*
COc1ccc(N2CCN(c3nc(Cl)nc(N4CCOCC4)n3)CC2)cc1,1,i,-4,-5,i,101
